{
  "source": "paper PMC4153604",
  "about": "(European journal of medicinal chemistry, 2014)",
  "assay_type_in_all_cases": "cell-based",
  "key": {"MIA PaCa-2 cells": {"tested_on": "MIA PaCa-2 cells", "assay": "Apoptosis assay, AO/EB staining", "conditions": "0.5, 1 and 2 µM, 48 h, 5% FBS", "method_in_brief": "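MIA PaCa-2 cells (5 × 10^4 per chamber-slide well) exposed to test compound at 0.5, 1 and 2 µM for 48 h in medium with 5% FBS. Stained with AO/EB (10 µg/mL each) and imaged by fluorescence microscopy (x40, 480/30 nm excitation). Green intact nuclei scored as viable; orange-red, condensed nuclei as apoptotic. Images representative of triplicate experiments.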"}, "[1]": {"tested_on": "MIA PaCa-2 pancreatic cancer cells", "assay": "Cell viability, resazurin assay", "conditions": "20 µM, 48 h, 5% FBS", "method_in_brief": "(§1)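 Cell lines were maintained at 37°C, 5% CO2 to about 80% confluence: BxPC-3 in RPMI 1640, MIA PaCa-2 in DMEM, each with 10% FBS and penicillin/streptomycin. Trypsinized cells were plated at 1 × 10^4/well in 5% FBS medium and treated with 0–20 µM for 48 h. Resazurin (0.02% in DPBS) was added; fluorescence (ex 560/em 590 nm) was read after 2 h. EC50 came from nonlinear regression.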"}, "[2]": {"tested_on": "BxPC-3 pancreatic cancer cells", "assay": "Cell viability, resazurin assay", "conditions": "20 µM, 48 h, 5% FBS", "method_in_brief": "as §1"}, "[3]": {"conditions": "listed as farnesylthiosalicylamide"}},
  "data": [
    {"smiles": "CC(C)=CCC/C(C)=C/CC/C(C)=C/CSC[C@H](NC(=O)CCCCCN1CCN(C)CC1)C(=O)NC1CCCCCCC1", "note": "[8e, L-((4-methylpiperazinyl)hexanoyl)-S-(trans, trans-farnesyl) cysteine cyclooctylamide]", "values": [
      {"measurement": "mode of cell death (AO/EB staining)", "setting": "MIA PaCa-2 cells", "value": "signs of apoptosis were observed"}
    ]},
    {"smiles": "CC(C)=CCC/C(C)=C/CC/C(C)=C/CSc1ccccc1C(=O)O", "note": "[FTS, S-t, t farnesylthiosalicylic acid]", "values": [
      {"measurement": "effect on viability of the cells", "setting": "[1]; listed as salirasib", "value": "ineffective"},
      {"measurement": "effect on viability of the cells", "setting": "[2]; listed as salirasib", "value": "ineffective"}
    ]},
    {"smiles": "CC(C)=CCC/C(C)=C/CC/C(C)=C/CSc1ccccc1C(N)=O", "note": "[FTSA, S-t, t farnesylthiosalicylic amide]", "values": [
      {"measurement": "effect on viability of the cells", "setting": "[1]; [3]", "value": "ineffective"},
      {"measurement": "effect on viability of the cells", "setting": "[2]; [3]", "value": "ineffective"}
    ]}
  ]
}
